An excerpt weighted towards active compounds, which were near 2.6% of everything screened.
WT yeast gro inh: growth inhibition of WT yeast, mitochondrial fusion screen. mitochondrial fusion phenotypic screen, WT strain. inhibition, % at 10 µM. hit rate 2.1% among 190,000. AID 1362; in the data active = inhibition above about 58%; tested in S. cerevisiae
TNAP act hi DEA: TNAP (human) activation, high acceptor; P05186; purified TNAP, CDP-star luminescence, 1 M DEA, 30 min; stronger effect = higher value; 0 = EDTA background, 1 = DMSO-only activity; activation factor at 20 µM; 200,000 tested, under 10 active; AID 1136;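 active = activation factor at least 2 at 20 µM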
Target sequence (P05186 whole entry, looked up): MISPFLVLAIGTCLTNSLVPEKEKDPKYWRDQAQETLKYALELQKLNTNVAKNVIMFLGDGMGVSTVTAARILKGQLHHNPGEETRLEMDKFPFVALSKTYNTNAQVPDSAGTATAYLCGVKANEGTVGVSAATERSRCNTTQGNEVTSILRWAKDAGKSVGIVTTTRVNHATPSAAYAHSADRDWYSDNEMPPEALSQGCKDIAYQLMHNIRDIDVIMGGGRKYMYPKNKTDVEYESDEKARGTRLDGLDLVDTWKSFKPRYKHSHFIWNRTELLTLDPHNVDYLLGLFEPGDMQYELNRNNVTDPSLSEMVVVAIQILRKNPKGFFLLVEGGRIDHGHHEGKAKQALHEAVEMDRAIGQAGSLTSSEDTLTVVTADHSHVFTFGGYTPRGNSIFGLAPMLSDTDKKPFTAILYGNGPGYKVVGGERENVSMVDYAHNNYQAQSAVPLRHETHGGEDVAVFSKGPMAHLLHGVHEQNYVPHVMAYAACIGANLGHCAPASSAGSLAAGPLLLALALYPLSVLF
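Measured by: Luminescent substrate turnover signal | Test system: Human TNAP | Input: TNAP 1/800 final | Dosing: 20 µM single point | Schedule: 30 min, room temperature | Controls: EDTA wells as negative control, DMSO wells as positive control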
TNAP inh hiacc: blocks human TNAP under high phosphate acceptor concentration; inhibition, % at 20 µM; hit rate 0.03% among 200,000; purified TNAP, CDP-star luminescence, 1 M DEA; P05186;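 active = over 50% inhibition of tissue-nonspecific alkaline phosphatase at 20 µM in the single-dose screen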;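 also: plate controls were DMSO wells for no effect and EDTA-quenched wells as full inhibition for full effect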
TNAP inh noacc: inhibitors of human TNAP without phosphate acceptor | P05186 | purified TNAP, CDP-star luminescence, 30 min | inhibition, % at 20 µM | hit rate 0.26% among 200,000 | AID 1012;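 active = tissue-nonspecific alkaline phosphatase inhibition above about 50% at 20 µM in the single-dose screen, limit read from the data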;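 also: 0% = DMSO negative control and 100% = EDTA positive control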
Arbovirus anti: blocks arbovirus infection; arbovirus infection cell-based antiviral screen; inhibition, % at 10 µM; hit rate 0.37% among 200,000; AID 1251; in the data active = inhibition above about 30%
An asterisk follows results filed as active.

For COc1ccc(C(=O)Nc2nnc(CCS(=O)(=O)c3ccc(C)cc3)s2)cc1 the results were WT yeast gro inh -0.4, TNAP act hi DEA 1, TNAP inh hiacc -1.2, TNAP inh noacc -7.0 and Arbovirus anti 3.8.
Screening Cn1c(CCN2CCN(c3ccccc3)CC2)nc2cc(NC(=O)c3ccco3)ccc21 returned WT yeast gro inh 75.7*, TNAP act hi DEA 1.1, TNAP inh hiacc -8.0, TNAP inh noacc -13.5 and Arbovirus anti -8.2.
CN1CCN(c2nc(-c3ccccc3)nc(-c3ccccc3)c2C#N)CC1 was read as WT yeast gro inh 72.9*, TNAP act hi DEA 1, TNAP inh hiacc -0.9, TNAP inh noacc -7.2 and Arbovirus anti -14.2.
CCOc1cc(C2C3=C(CC(C)(C)CC3=O)OC3=C2C(=O)CC(C)(C)C3)cc([N+](=O)[O-])c1O was read as WT yeast gro inh -2.6, TNAP act hi DEA 0.8, TNAP inh hiacc 17.0, TNAP inh noacc 15.4 and Arbovirus anti 7.0.
For NC(=O)COc1ncn(-c2ccccc2)n1 the results were WT yeast gro inh -10.3, TNAP act hi DEA 1, TNAP inh hiacc -3.4, TNAP inh noacc -17.8 and Arbovirus anti -1.3.
CC(C)(C)OC(=O)N1CCN(C(=O)[C@H](Cc2ccc(O)cc2)n2cc(CCO)nn2)CC1 was read as WT yeast gro inh -5.1, TNAP act hi DEA 1.1, TNAP inh hiacc -8.1, TNAP inh noacc -14.8 and Arbovirus anti 2.3.
Screening CCCCNc1nc(=S)n(-c2ccccc2)c(C)c1C(C)=O returned WT yeast gro inh 3.6, TNAP act hi DEA 1.1, TNAP inh hiacc -6.7, TNAP inh noacc -3.2 and Arbovirus anti 5.0.
`Cc1ccc(-n2nnnc2-c2cnoc2-c2cccc(F)c2)cc1` gave WT yeast gro inh 7.0, TNAP act hi DEA 1, TNAP inh hiacc -1.9, TNAP inh noacc -9.8 and Arbovirus anti -13.5.
`COCCCNC(=O)c1ccccc1Oc1ccccc1` gave WT yeast gro inh -0.4, TNAP act hi DEA 1, TNAP inh hiacc -1.4, TNAP inh noacc -16.5 and Arbovirus anti -3.9.
Cc1cccc(C(=O)Nc2scc(CC(C)C)c2C(=O)O)c1 was read as WT yeast gro inh -7.7, TNAP act hi DEA 1, TNAP inh hiacc -4.1, TNAP inh noacc -5.8 and Arbovirus anti 64.6*.
`CCOc1cccc2sc(NN)nc12` gave WT yeast gro inh 30.1, TNAP act hi DEA 0.8, TNAP inh hiacc 15.1, TNAP inh noacc 3.8 and Arbovirus anti 38.2*.
For CC1CC(C)CN(CC(C)(C)NS(=O)(=O)c2ccc(Cl)cc2)C1 (stereo not given) the results were WT yeast gro inh 10.0, TNAP act hi DEA 1, TNAP inh hiacc -4.4, TNAP inh noacc -8.7 and Arbovirus anti -2.2.
For O=C1C2C3C=CC(C2C(=O)N1CCCO)C1C2C(=O)N(CCCO)C(=O)C2C31 (stereo not given) the results were WT yeast gro inh 0.7, TNAP act hi DEA 1.1, TNAP inh hiacc -6.7, TNAP inh noacc -5.1 and Arbovirus anti 5.1.
O=C1c2[nH]nc(-c3ccccc3O)c2C(c2ccc(F)cc2)N1CC1CCCO1 (stereo not given) was read as WT yeast gro inh -1.0, TNAP act hi DEA 1.1, TNAP inh hiacc -6.8, TNAP inh noacc -66.1 and Arbovirus anti 32.9*.
CC(C)N(O)C(=O)NC(C)(C)C was read as WT yeast gro inh -7.5, TNAP act hi DEA 1, TNAP inh hiacc -1.4, TNAP inh noacc -6.6 and Arbovirus anti 1.6.
Screening O=C(Nc1c(-c2ccccc2)nc2ccccn12)c1cccs1 returned WT yeast gro inh 3.0, TNAP act hi DEA 1, TNAP inh hiacc -3.0, TNAP inh noacc -13.0 and Arbovirus anti 39.3*.
`O=C(Nc1ccccc1)Nc1snnc1C(=O)Nc1cccc(O)c1` gave WT yeast gro inh -4.1, TNAP act hi DEA 1, TNAP inh hiacc -1.8, TNAP inh noacc -10.0 and Arbovirus anti 47.5*.
Screening COc1ccccc1NS(=O)(=O)c1cccc(NC(=O)c2ccc3ccccc3n2)c1 returned WT yeast gro inh 29.8, TNAP act hi DEA 1, TNAP inh hiacc -1.1, TNAP inh noacc -11.3 and Arbovirus anti 23.7.
For Cc1ccc(S(=O)(=O)Nc2ccccc2-c2ccccc2NS(=O)(=O)c2ccc(C)cc2)cc1 the results were WT yeast gro inh 62.1*, TNAP act hi DEA 1, TNAP inh hiacc 0.4, TNAP inh noacc 13.0 and Arbovirus anti -26.6.
Screening CC(C)(C)C1CCc2c(sc(NC(=O)CSc3ncn[nH]3)c2C#N)C1 (stereo not given) returned WT yeast gro inh 93.1*, TNAP act hi DEA 0.9, TNAP inh hiacc 5.0, TNAP inh noacc -8.4 and Arbovirus anti -37.3.
Cn1cccc1-c1cc(C(=O)O)[nH]n1 was read as WT yeast gro inh -4.9, TNAP act hi DEA 1, TNAP inh hiacc 1.9, TNAP inh noacc 69.6* and Arbovirus anti 1.9.
Screening S=C(NCc1ccco1)Nc1ccc(Cl)c(Cl)c1 returned WT yeast gro inh -2.4, TNAP act hi DEA 1, TNAP inh hiacc 2.2, TNAP inh noacc -2.5 and Arbovirus anti -34.6.
For CC(C)C(=O)Nc1ccc(C(=O)NNC(=O)CCCOc2ccc(Cl)cc2Cl)cc1 the results were WT yeast gro inh 78.9*, TNAP act hi DEA 1.1, TNAP inh hiacc -6.6, TNAP inh noacc -21.3 and Arbovirus anti -5.4.
CCOC(=O)c1ccc(NC(=O)CSc2nc3cccnc3n2C)cc1 was read as WT yeast gro inh -4.6, TNAP act hi DEA 1, TNAP inh hiacc -4.1, TNAP inh noacc -9.6 and Arbovirus anti 12.4.
`Cc1sc(N/N=C/c2cccnc2)nc1-c1ccc(Cl)cc1` gave WT yeast gro inh 6.8, TNAP act hi DEA 1, TNAP inh hiacc -1.6, TNAP inh noacc -9.5 and Arbovirus anti -2.9.
For CC(C)(C)OC(=O)NCCCC[C@H](NC(=O)c1nc[nH]c1C(=O)N1CCN(C(=O)OC(C)(C)C)CC1)C(=O)OC(C)(C)C the results were WT yeast gro inh 10.8, TNAP act hi DEA 1, TNAP inh hiacc 0.7, TNAP inh noacc 0.4 and Arbovirus anti 1.3.
Screening O=C(N/N=C/C=C/c1ccccc1)NC1CCCCC1 returned WT yeast gro inh 4.3, TNAP act hi DEA 1, TNAP inh hiacc -3.0, TNAP inh noacc -10.2 and Arbovirus anti 1.2.
`CCn1c(SCC(=O)c2ccc(O)c(O)c2)nnc1-c1ccc(C)cc1` gave WT yeast gro inh -7.7, TNAP act hi DEA 0.9, TNAP inh hiacc 6.0, TNAP inh noacc 52.7* and Arbovirus anti -13.9.
CCOc1ccccc1NC(=O)Cn1nnc(-c2ccc(OCC)c(OCC)c2)n1 was read as WT yeast gro inh 6.1, TNAP act hi DEA 1, TNAP inh hiacc -3.6, TNAP inh noacc -10.5 and Arbovirus anti -21.3.
For Cc1cc(C(=O)c2ccccc2)nc2ccccc12 the results were TNAP act hi DEA 1.1, TNAP inh hiacc -5.2, TNAP inh noacc -10.4 and Arbovirus anti -12.8.
For O=C(NCCCn1ccnc1)C(Cc1ccccc1)N1C(=O)c2ccccc2C1=O (stereo not given) the results were WT yeast gro inh 58.4*, TNAP act hi DEA 1, TNAP inh hiacc -2.9, TNAP inh noacc -1.3 and Arbovirus anti -2.1.
Screening C=CCc1ccc(O)c(-c2ccc(O)c(CC=C)c2)c1 returned WT yeast gro inh 63.3*, TNAP act hi DEA 1, TNAP inh hiacc 0.6, TNAP inh noacc 0.2 and Arbovirus anti -19.8.
